Assay results taken from ChEMBL document CHEMBL1149333, “Privileged scaffolds for blocking protein-protein interactions: 1,4-disubstituted naphthalene antagonists of transcription factor complex HOX-PBX/DNA” (Bioorg Med Chem Lett, 2004).
pIC50: −log10 of the molar value.

Experiments:
[1] = Antagonistic activity against HOXA1-PBX1/DNA complex formation by electrophoretic mobility shift assay; assay type: functional
How it was run: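 Recombinant mouse HOXA1 192–288 and mouse/human PBX1 233–319 (2.5 ng each) preincubated 15 min at 4 °C in HEPES pH 7.9 binding buffer with 135 mM NaCl, poly dIdC and inhibitor in DMSO, then 30 min at ~22 °C with 32P-labeled Klenow-extended annealed oligonucleotide probe. Run on 4% polyacrylamide gel in TBE, autoradiographed; IC50 from averaged densitometry of multiple gels; screened initially at 300 μM.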

[2] = target: POU domain, class 3, transcription factor 2 (Mus musculus) (UniProt P31360); assay: Antagonistic activity against BRN2/DNA interaction by electrophoretic mobility shift assay
[3] = target: POU domain, class 3, transcription factor 3 (Mus musculus) (UniProt P31361); assay: Antagonistic activity against BRN1/DNA interaction by electrophoretic mobility shift assay
Chain of POU domain, class 3, transcription factor 3 (Mus musculus) (P31361 whole entry, looked up, the tested form may be a part): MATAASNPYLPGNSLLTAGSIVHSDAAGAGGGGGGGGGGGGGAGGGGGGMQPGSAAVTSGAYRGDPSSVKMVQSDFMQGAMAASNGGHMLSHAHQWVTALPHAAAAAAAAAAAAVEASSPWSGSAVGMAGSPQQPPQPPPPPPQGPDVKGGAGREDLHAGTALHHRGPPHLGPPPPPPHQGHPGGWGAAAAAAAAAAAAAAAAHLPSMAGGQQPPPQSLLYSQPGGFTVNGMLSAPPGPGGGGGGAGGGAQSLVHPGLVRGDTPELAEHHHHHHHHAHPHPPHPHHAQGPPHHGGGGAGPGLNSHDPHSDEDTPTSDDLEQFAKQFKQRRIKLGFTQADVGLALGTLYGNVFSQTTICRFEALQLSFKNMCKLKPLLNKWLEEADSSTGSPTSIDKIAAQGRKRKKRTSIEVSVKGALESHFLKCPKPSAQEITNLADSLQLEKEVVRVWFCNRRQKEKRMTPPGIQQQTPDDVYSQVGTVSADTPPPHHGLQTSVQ

Chain of POU domain, class 3, transcription factor 2 (Mus musculus) (P31360 whole entry, looked up, the tested form may be a part): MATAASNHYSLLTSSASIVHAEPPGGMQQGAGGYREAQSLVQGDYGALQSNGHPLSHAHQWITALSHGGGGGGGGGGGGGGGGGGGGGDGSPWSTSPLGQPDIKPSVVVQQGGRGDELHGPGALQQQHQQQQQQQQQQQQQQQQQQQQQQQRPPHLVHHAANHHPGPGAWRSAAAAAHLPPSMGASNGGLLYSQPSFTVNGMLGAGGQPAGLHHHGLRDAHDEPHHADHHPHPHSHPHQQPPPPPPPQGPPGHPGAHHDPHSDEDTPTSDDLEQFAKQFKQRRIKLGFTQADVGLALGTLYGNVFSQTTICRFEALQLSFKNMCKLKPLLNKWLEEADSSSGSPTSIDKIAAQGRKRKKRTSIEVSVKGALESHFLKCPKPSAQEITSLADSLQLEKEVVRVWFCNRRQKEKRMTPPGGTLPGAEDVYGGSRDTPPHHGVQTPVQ

SMILES	pIC50 [1]	pIC50 [2]	pIC50 [3]
COc1ccc(NC(=O)COc2ccc(C(=O)Nc3cccc(F)c3)c3ccccc23)cc1	3.79		
NC(=O)COc1ccc(C(=O)Nc2cccc(F)c2)c2ccccc12	3.57		
COc1ccc(NC(=O)COc2ccc(C(=O)Nc3cccc(F)c3)c3ccccc23)cc1OC	3.33		
O=C(COc1ccc(C(=O)Nc2cccc(F)c2)c2ccccc12)Nc1cccc(F)c1	< 3.52		
O=C(COc1ccc(C(=O)Nc2cccc(F)c2)c2ccccc12)Nc1ccc(O)cc1	4.19	3.86	3.91
C#CCNC(=O)COc1ccc(C(=O)Nc2cccc(F)c2)c2ccccc12	3.48		
O=C(O)CNC(=O)COc1ccc(C(=O)Nc2cccc(F)c2)c2ccccc12	< 3.52		
O=C(COc1ccc(C(=O)Nc2cccc(F)c2)c2ccccc12)NCCOCc1ccccc1	< 3.52		
O=C(COc1ccc(C(=O)Nc2cccc(F)c2)c2ccccc12)Nc1ccc(F)cc1	3.53		
COc1cc(CNC(=O)COc2ccc(C(=O)Nc3cccc(F)c3)c3ccccc23)cc(OC)c1	< 3.52		
CC(C)(C)NC(=O)COc1ccc(C(=O)Nc2cccc(F)c2)c2ccccc12	< 3.52		
O=C(COc1ccc(C(=O)Nc2cccc(F)c2)c2ccccc12)Nc1ccccc1F	3.36		
CC(C)NC(=O)COc1ccc(C(=O)Nc2cccc(F)c2)c2ccccc12	3.57		
COc1cc(NC(=O)COc2ccc(C(=O)Nc3cccc(F)c3)c3ccccc23)cc(OC)c1	< 3.52		
COc1ccccc1NC(=O)COc1ccc(C(=O)Nc2cccc(F)c2)c2ccccc12	3.14		
COc1ccc(OC)c(NC(=O)COc2ccc(C(=O)Nc3cccc(F)c3)c3ccccc23)c1	< 3.52		
O=C(COc1ccc(C(=O)Nc2cccc(F)c2)c2ccccc12)Nc1ccccc1	3.60		
CN(C)CCNC(=O)COc1ccc(C(=O)Nc2cccc(F)c2)c2ccccc12	< 3.52		
CCCNC(=O)COc1ccc(C(=O)Nc2cccc(F)c2)c2ccccc12	3.56		
CN(C)C(=O)COc1ccc(C(=O)Nc2cccc(F)c2)c2ccccc12	< 3.52		
COc1cccc(NC(=O)COc2ccc(C(=O)Nc3cccc(F)c3)c3ccccc23)c1	3.24		

Other lines, results leading:

pIC50 [1]	pIC50 [2]	pIC50 [3]	SMILES
< 3.52			CCOC(=O)CNC(=O)COc1ccc(C(=O)Nc2cccc(F)c2)c2ccccc12
3.53			CC(C)CNC(=O)COc1ccc(C(=O)Nc2cccc(F)c2)c2ccccc12
< 3.52			O=C(Nc1cccc(F)c1)c1ccc(OCC(=O)N2CCOCC2)c2ccccc12
3.76	< 2.00	3.09	O=C(COc1ccc(C(=O)Nc2cccc(F)c2)c2ccccc12)NC1CC1
< 3.52			CNC(=O)COc1ccc(C(=O)Nc2cccc(F)c2)c2ccccc12
3.70			CCNC(=O)COc1ccc(C(=O)Nc2cccc(F)c2)c2ccccc12
4.07	3.83	3.85	O=C(COc1ccc(C(=O)Nc2cccc(F)c2)c2ccccc12)Nc1cccc(O)c1
< 3.52			O=C(COc1ccc(C(=O)Nc2cccc(F)c2)c2ccccc12)NCCO
< 3.52			NNC(=O)COc1ccc(C(=O)Nc2cccc(F)c2)c2ccccc12
3.95	3.69	3.79	O=C(COc1ccc(C(=O)Nc2cccc(F)c2)c2ccccc12)NCC(F)(F)F
< 3.52			Cc1ccc(NC(=O)COc2ccc(C(=O)Nc3cccc(F)c3)c3ccccc23)c(C)c1
